ChEMBL document CHEMBL4359913, “Identification and characterization of benzo[d]oxazol-2(3H)-one derivatives as the first potent and selective small-molecule inhibitors of chromodomain protein CDYL” (Eur J Med Chem, 2019)
Active and inactive are the calls of the source.

Legend:
[1] = target: T1, Chromodomain Y-like protein (Mus musculus) (UniProt Q9WTK2); assay: Inhibition of CDYL in C57BL/6 mouse hippocampal neurons as increase in MYT1 mRNA expression at 150 uM incubated for 24 hrs by RT-qPCR analysis
T1 sequence (whole entry): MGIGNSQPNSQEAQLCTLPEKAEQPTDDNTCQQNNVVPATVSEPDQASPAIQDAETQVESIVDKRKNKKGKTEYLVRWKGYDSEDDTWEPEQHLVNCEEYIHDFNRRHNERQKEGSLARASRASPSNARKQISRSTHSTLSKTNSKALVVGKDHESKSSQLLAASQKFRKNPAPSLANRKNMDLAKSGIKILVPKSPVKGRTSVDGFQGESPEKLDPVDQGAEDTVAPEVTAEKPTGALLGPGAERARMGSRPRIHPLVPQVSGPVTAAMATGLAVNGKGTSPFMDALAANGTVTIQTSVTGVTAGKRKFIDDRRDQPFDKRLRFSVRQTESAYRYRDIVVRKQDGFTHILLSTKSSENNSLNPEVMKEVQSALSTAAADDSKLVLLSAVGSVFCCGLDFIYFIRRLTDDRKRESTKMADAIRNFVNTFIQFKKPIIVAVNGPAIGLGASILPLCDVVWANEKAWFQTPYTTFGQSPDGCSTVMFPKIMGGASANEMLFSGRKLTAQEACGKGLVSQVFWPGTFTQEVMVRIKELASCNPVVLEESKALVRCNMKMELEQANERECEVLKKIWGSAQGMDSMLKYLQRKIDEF
Summary of the method: (§1)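 Mouse cortical or hippocampal neurons, dissociated with trypsin and kept in Neurobasal/B27, treated with 150 µM compound for 24 h. mRNA measured by SYBR green RT-qPCR with the 2^-ΔΔCt method, GAPDH as reference, relative to DMSO. Mean ± S.E.M. of triplicate experiments, Student's t-test.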

[2] = target: T2, Chromodomain Y-like protein (Homo sapiens) (UniProt Q9Y232); assay: Inhibition of CDYL in human SH-SY5Y cells assessed as increase in MYT1 mRNA expression incubated for 24 hrs by RT-qPCR analysis; type: cell-based
T2 sequence (whole entry): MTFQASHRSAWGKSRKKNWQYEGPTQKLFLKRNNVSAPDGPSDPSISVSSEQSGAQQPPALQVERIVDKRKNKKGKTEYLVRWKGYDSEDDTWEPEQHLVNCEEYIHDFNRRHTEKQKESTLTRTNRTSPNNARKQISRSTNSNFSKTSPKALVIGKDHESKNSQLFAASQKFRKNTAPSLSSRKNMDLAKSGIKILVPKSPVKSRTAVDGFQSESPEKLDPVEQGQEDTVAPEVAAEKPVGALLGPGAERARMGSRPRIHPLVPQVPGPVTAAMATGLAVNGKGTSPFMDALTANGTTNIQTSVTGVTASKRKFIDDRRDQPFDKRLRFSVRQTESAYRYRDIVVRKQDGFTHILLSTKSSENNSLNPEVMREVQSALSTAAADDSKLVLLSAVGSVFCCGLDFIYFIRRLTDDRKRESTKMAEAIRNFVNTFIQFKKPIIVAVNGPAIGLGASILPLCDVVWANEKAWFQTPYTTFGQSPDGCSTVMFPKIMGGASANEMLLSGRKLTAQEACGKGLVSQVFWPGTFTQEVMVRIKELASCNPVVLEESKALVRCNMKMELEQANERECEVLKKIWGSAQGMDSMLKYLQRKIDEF
Summary of the method: (§2)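 SH-SY5Y or HEK-293T cells grown in DMEM with 10% FBS and treated with compound for 24 h. mRNA quantified by SYBR green RT-qPCR after DNase treatment, 2^-ΔΔCt method with GAPDH as reference, relative to DMSO. Mean ± S.E.M. of triplicate experiments, Student's t-test.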

[3] = target: T2, Chromodomain Y-like protein (Homo sapiens); assay: Inhibition of CDYL in human HEK293T cells assessed as increase in MYT1 mRNA expression at 50 to 200 uM incubated for 24 hrs by RT-qPCR analysis; type: cell-based; summary of the method: as §2
[4] = target: T2, Chromodomain Y-like protein (Homo sapiens); assay: Inhibition of CDYL in human HEK293T cells assessed as increase in BDNF mRNA expression at 50 to 200 uM incubated for 24 hrs by RT-qPCR analysis; type: cell-based; summary of the method: as §2
[5] = target: T2, Chromodomain Y-like protein (Homo sapiens); assay: Inhibition of CDYL in human HEK293T cells assessed as increase in VGF mRNA expression at 50 to 200 uM incubated for 24 hrs by RT-qPCR analysis; type: cell-based; summary of the method: as §2
[6] = target: T2, Chromodomain Y-like protein (Homo sapiens); assay: Inhibition of CDYL in human SH-SY5Y cells assessed as decrease in enrichment of CDYL at MYT1 promoter site at 150 uM incubated for 24 hrs by ChIP-qPCR analysis; type: cell-based
Summary of the method: (§3)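 About 1×10^7 SH-SY5Y cells given 150 µM compound or DMSO for 24 h, fixed in 1% formaldehyde for 10 min. Chromatin immunoprecipitated overnight-style (12 h, 4 °C) with CDYL or H3K27me3 antibody, captured on Protein A/G beads, washed, decrosslinked at 65 °C. Promoter DNA quantified by qPCR, mean ± S.E.M. of triplicate experiments, Student's t-test.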

[7] = target: T2, Chromodomain Y-like protein (Homo sapiens); assay: Binding affinity to CDYL in human SH-SY5Y cells assessed as increase in protein thermal stability at 150 uM incubated for 10 mins at room temperature followed by exposure to 40 to 67 degC for 4 mins followed by cooling for 3 mins at room temperature by CETSA; type: cell-based
Summary of the method: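 SH-SY5Y cells freeze-thawed three times in liquid nitrogen, lysate diluted with PBS, given 150 µM compound or DMSO for 10 min at room temperature. Aliquots heated at 40–67 °C for 4 min, cooled 3 min, spun at 13,000 g for 10 min at 4 °C. CDYL in the supernatant read by SDS-PAGE and Western blot, bands quantified by densitometry.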

[8] = target: T2, Chromodomain Y-like protein (Homo sapiens); assay: Inhibition of CDYL in human SH-SY5Y cells assessed as decrease in enrichment of CDYL at BDNF promoter site at 150 uM incubated for 24 hrs by ChIP-qPCR analysis; type: cell-based; summary of the method: as §3
[9] = target: T2, Chromodomain Y-like protein (Homo sapiens); assay: Inhibition of CDYL in human SH-SY5Y cells assessed as decrease in enrichment of CDYL at VGF promoter site at 150 uM incubated for 24 hrs by ChIP-qPCR analysis; type: cell-based; summary of the method: as §3
[10] = target: T2, Chromodomain Y-like protein (Homo sapiens); assay: Inhibition of CDYL in human SH-SY5Y cells assessed as decrease in enrichment of H3K27me3 at MYT1 promoter site at 150 uM incubated for 24 hrs by ChIP-qPCR analysis; type: cell-based; summary of the method: as §3
[11] = target: T2, Chromodomain Y-like protein (Homo sapiens); assay: Inhibition of CDYL in human SH-SY5Y cells assessed as decrease in enrichment of H3K27me3 at BDNF promoter site at 150 uM incubated for 24 hrs by ChIP-qPCR analysis; type: cell-based; summary of the method: as §3
[12] = target: T1, Chromodomain Y-like protein (Mus musculus); assay: Inhibition of CDYL in C57BL/6 mouse hippocampal neurons as increase in VGF mRNA expression at 150 uM incubated for 24 hrs by RT-qPCR analysis; summary of the method: as §1
[13] = target: T1, Chromodomain Y-like protein (Mus musculus); assay: Inhibition of CDYL in C57BL/6 mouse cortical neurons as increase in BDNF mRNA expression at 150 uM incubated for 24 hrs by RT-qPCR analysis; summary of the method: as §1
[14] = target: T1, Chromodomain Y-like protein (Mus musculus); assay: Inhibition of CDYL in C57BL/6 mouse cortical neurons as increase in VGF mRNA expression at 150 uM incubated for 24 hrs by RT-qPCR analysis; summary of the method: as §1

O=C(Cn1c(=O)oc2ccccc21)N1CCC(N2CCCC2)CC1
active: Activity [1] | Activity [2] Dose-dependent effect | Activity [3] | Activity [4] | Activity [5] | inhibition [6] | Activity [7] | inhibition [8] | inhibition [9] | inhibition [10] | inhibition [11] | Activity [12] | Activity [13] | Activity [14]
